# Data from the RNAGym collection of RNA variant scans (doi:10.1126/science.aae0568).
# This sample holds only a part of the variants without activity.
# B1: tRNA (parent)
# chain: GUUCCGUUGGCGUAAUGGUAACGCGUCUCCCUCCUAAGGAGAAGACUGCGGGUUCGAGUCCCGUACGGAACG
# Variants of: B1
# Assay: yeast fitness relative to wild type (ratio to wild type); higher = fitter; tRNA-Arg(CCU), competitive growth, 37 C, YPD
# Summary of the method: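 Start and end populations of a pooled competition were compared by 100-nucleotide paired-end sequencing of gene amplicons. The Saccharomyces cerevisiae strains carried tRNA-Arg(CCU) gene variants at the native genomic locus, synthesised with a 3% per-site mutation rate at 69 sites, and competed in YPD at 37°C for 24 hours in six parallel replicates. Darwinian fitness relative to wild type was based on the change in genotype frequencies. Genotypes required ≥ 100 starting reads, and estimates < 0.5 were set to 0.5.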
row,Variant,yeast fitness
1,G23C C24U A36G A57U G63A,≤ 0.5
2,G23C C27G C61U C66U,≤ 0.5
3,G23A C24A C31A A36G G44A C60U C62A,≤ 0.5
4,G23C C27U,0.726
5,G23A A40U,0.842
6,G23A C30A C46G,0.706
7,G23A C60G G67A,≤ 0.5
8,G23A C29G C55A,0.536
9,G23C C27G C31U,≤ 0.5
10,G23C C46A G56A C62U,0.758
11,G23A A36G A69C,0.708
12,C22U U54C C55A A65G C66U,≤ 0.5
13,G23C C49G A57G A70U,≤ 0.5
14,G23A C27U A69G,≤ 0.5
15,G23A G44C C61G,≤ 0.5
16,G23A C29U A45U,0.967
17,C22U U59A,0.705
18,G23A U28C C30A C46U A70U,≤ 0.5
19,C22U U35C,0.731
20,G23A C29G G68C,≤ 0.5
21,G23C A57G G68A,0.859
22,G23A C61U,0.665
23,G23A C61A,0.539
24,G23A C61G,0.714

row,Variant,yeast fitness
1,G23C A70C,0.73
2,G23A C33G G50A,0.53
3,G23A C46U U59C,0.587
4,C22U U35A C66U,≤ 0.5
5,C22U U47C G51C C66U,≤ 0.5
6,G23A G52A G63A,≤ 0.5
7,G23A C29G C30G C49A G56C C61U,0.702
8,G23A C49A U59C C62U A65U,≤ 0.5
9,C22U U47C C62U,0.667
10,G23A C33U A69U,≤ 0.5
11,G23A A36G C55G,0.578
12,G23A C27A,0.821
13,G23C A37C G52C C66G A69C,0.612
14,G23A C30A G51A,0.562
15,C22U U47A C60U G67C A69U,≤ 0.5
16,G23C C24G C34G,≤ 0.5
17,G23A A40C U53C,≤ 0.5
18,G23C C24A A57G G68A,≤ 0.5
19,G23A C30U A37C U54C,≤ 0.5
20,G23A C30U C33A G41C A42U A43G,≤ 0.5
21,G23A U32C,0.628
22,G23A C24G C29U G41A,≤ 0.5
23,C22U U35C A37U G50C C66U,0.569
24,G23C C30U C34U G67C,≤ 0.5

row,Variant,yeast fitness
1,C22U U32C C55A,≤ 0.5
2,G23A C33G U35G C60U C62G A69U,≤ 0.5
3,G23C C55G C60A,≤ 0.5
4,G23A U47C,0.781
5,G23A C31U G56U A65U G68C,≤ 0.5
6,G23A U59C G68A,≤ 0.5
7,G23A U28A C30U A40U G52C G67A,0.63
8,G23C C27U C30U,0.53
9,G23C C31G C33A A57U U59A G63A,≤ 0.5
10,G23A C30G A65U,≤ 0.5
11,G23C C49U C62A C66A,≤ 0.5
12,G23C C27A A45G G51C G63A G68A,≤ 0.5
13,G23C C29U C49A,≤ 0.5
14,G23C C29A C49U,0.596
15,G23A G68U,0.641
16,G23A G68C,0.746
17,G23A A40C C55G,≤ 0.5
18,G23A C29A C31G,0.664
19,G23A C30G C33G A36U C46G C55G,0.589
20,G23C C24G G50A A57G,≤ 0.5
21,C22U U47G U59A,≤ 0.5
22,C22U U35C C49U,≤ 0.5
23,G23A C55U G58A,≤ 0.5
24,G23C C24G G63C A65U,≤ 0.5

row,Variant,yeast fitness
1,G23C C31U C55A,≤ 0.5
2,G23C C34U A36U,≤ 0.5
3,G23C C29A,0.548
4,G23C C29U,0.604
5,G23C A69C,0.612
6,G23C A69U,0.737
7,G23C C33G C46A,0.53
8,G23A A36G,0.668
9,G23C C31G G44C U47A C66U A69C,≤ 0.5
10,G23A U35A A65C,≤ 0.5
11,G23A G48C,0.759
12,C22U U32C C46U U54G,0.593
13,G23A A42C C60U C61G,≤ 0.5
14,G23A C30G G67A,0.726
15,G23A A42G A45U G63C U64C,0.638
16,G23A C30U C55A,0.573
17,G23C C55G A69U,≤ 0.5
18,G23A C33G U35G C60A C62U,≤ 0.5
19,G23A C29A G68A,≤ 0.5
20,G23C A57G G63C A65U,≤ 0.5
21,G23A C29U C31U A42G C61A,≤ 0.5
22,G23C A45U G51C,≤ 0.5
23,G23A G25A,0.958
24,G23A U28A C30U A40C G52C G67A,≤ 0.5

row,Variant,yeast fitness
1,G23A C33A C34G,≤ 0.5
2,G23C C31G A40U G51A A57C,≤ 0.5
3,G23A C30G C33G A36U C46G C55G C61U,0.567
4,G23A C30U A69G A70G,≤ 0.5
5,C22U U32G C34U A40G C49U C66U,0.552
6,G23A G38A G41C G50C C55G,0.696
7,G23C C27G U35G C62A,0.59
8,G23C A43G G58C U64G,0.57
9,G23A C29U C30A C46G,≤ 0.5
10,G23C C29G A43U G50A G63A A65C,≤ 0.5
11,C22U U32G C34U A40G A70U,0.563
12,G23A C30U U35G A45U A57C,0.533
13,G23C C31G G44C U47A A69C,≤ 0.5
14,G23C C33A,≤ 0.5
15,G23A C62A,0.516
16,G23A A45G,0.645
17,G23A A45U,0.674
18,G23A A45C,0.846
19,G23C C27U A45G G52A G58A,≤ 0.5
20,G23C C29A G44A,0.608
21,G23A C30A A43U,≤ 0.5
22,G23A C30G C55U G63A,0.582
23,G23C C33G A42U G56U C62U,≤ 0.5
24,G23A C24G U32G,0.609

row,Variant,yeast fitness
1,G23A C33G C49A U54G A65G,0.617
2,G23A C31A G50C C55G,0.548
3,G23C C29A G38A A57G,≤ 0.5
4,G23C C30A,0.6
5,G23C C30G G67A,≤ 0.5
6,G23A C24G,≤ 0.5
7,G23A A36U G39C G50A,≤ 0.5
8,G23C A42C U47A C49G A69U A70U,≤ 0.5
9,G23A G58C C61U,0.554
10,G23C A42U C49G A65U,≤ 0.5
11,C22U U64C,0.977
12,G23C C24A C30G A40U U47A G51C G63A C66A A69U,0.54
13,G23A U26A C30U A40U G44A U59A,≤ 0.5
14,G23A C49U U54C,≤ 0.5
15,G23A A37G,0.57
16,G23C A40U C55U,≤ 0.5
17,G23C C46U,0.568
18,G23A G25C C46G G48A C66A,≤ 0.5
19,G23A C27U C29U G39A G58A A65C,≤ 0.5
20,G23C C27G C31A A45U G67A,≤ 0.5
21,G23C C34A A36C A37C A40C G67U,≤ 0.5
22,G23A C33G U54A G56C,≤ 0.5
23,C22U U54A C55U G63A,0.54
24,G23A C61U G67A,0.525

row,Variant,yeast fitness
1,G23A C24U G38C A70C,≤ 0.5
2,G23C A37U G41A G63A,0.558
3,G23A A43U G50A U54G G68C,≤ 0.5
4,G23A C55U,0.625
5,G23A C30G A69U,≤ 0.5
6,G23A C49A,0.526
7,G23A C49G,0.873
8,G23A C27A A57U,0.634
9,C22U U54G A65G G68U A70C,≤ 0.5
10,G23A C27U A65U,0.658
11,C22U U32A,0.733
12,G23C A43U C61U G68A,0.52
13,G23A U28C C30A,≤ 0.5
14,G23A A45G A69C,0.507
15,C22U U35C C49U C66U,0.586
16,G23C C31G A40U G51A,0.656
17,G23A C30U C66U,≤ 0.5
18,G23A C60A,≤ 0.5
19,C22U U28G A45G,≤ 0.5
20,G23A C33G G63A,0.594
21,G23A C29G A45U C46U C60G C61U A69G,≤ 0.5
22,G23A G63C,0.613
23,G23A A43C,0.826
